Most compounds without a hit are left out; they make up all but 4.8% or so of the library.
Calb FLC – C. albicans growth inhibition with fluconazole, primary screen, CaCi-2 strain, Alamar Blue fluorescence; C. albicans CaCi-2 (fluconazole-resistant clinical isolate) + fluconazole, 48 h; AID 1979, 2009; actives 0.57% (n = 300,000); growth inhibition, % (concentration not given with the values);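 active = growth inhibition above about 58% in most replicates, limit read from the data, passing the limit was not always enough; inconclusive = exactly half the replicates above a set limit; inactive = most replicates below a set limit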;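 also: all wells also contain fluconazole at 8 µg/ml as a sub-toxic cotreatment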
UCH37 DUB inh – inhibitors of human UCH37 deubiquitinase, primary screen, biochemical, Ub-AMC cleavage, fluorescence. Ubiquitin carboxyl-terminal hydrolase isozyme L5 (Homo sapiens), Q9Y5K5. purified proteasome/UCH37. inhibition, % (test concentration not listed). actives 0.33% (n = 330,000);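 active = mean inhibition over replicate wells above about 20%, limit read from the data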
Target sequence (Q9Y5K5 whole entry, looked up): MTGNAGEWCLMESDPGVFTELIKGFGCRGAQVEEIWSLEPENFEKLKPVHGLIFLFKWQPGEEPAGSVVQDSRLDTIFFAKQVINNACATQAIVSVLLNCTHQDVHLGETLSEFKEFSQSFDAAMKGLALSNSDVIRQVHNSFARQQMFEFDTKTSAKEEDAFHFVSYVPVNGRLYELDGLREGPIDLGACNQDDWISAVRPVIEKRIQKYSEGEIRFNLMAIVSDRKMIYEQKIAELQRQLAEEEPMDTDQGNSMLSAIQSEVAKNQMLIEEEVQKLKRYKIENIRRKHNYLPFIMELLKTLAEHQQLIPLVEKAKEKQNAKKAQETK
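Material: human UCH37 enzyme supplied as purified proteasome complex. Measure: % inhibition of Ub-AMC cleavage fluorescence. Medium: pH 7.4 Tris-HCl (50 mM) with ovalbumin, ATP-MgCl2, DTT. Times: 30 min preincubation with enzyme, 25 min cleavage at room temperature. Detection: AMC fluorescence intensity at 355/460 nm.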
ALR inh – inhibitors of human ALR sulfhydryl oxidase, primary screen, biochemical, H2O2 detection, HRP-luminol luminescence, single point. purified ALR, DTT oxidation. FAD-linked sulfhydryl oxidase ALR (Homo sapiens), P55789. actives 3.8% (n = 290,000). inhibition, % (test concentration not listed). AID 485317, 2010;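 active = mean replicate inhibition above about 79%, with every replicate also reaching it, limit read from the data; inconclusive = only one of the two criteria met; inactive = mean below limit and not every replicate reaching it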
Target sequence (P55789 whole entry, looked up): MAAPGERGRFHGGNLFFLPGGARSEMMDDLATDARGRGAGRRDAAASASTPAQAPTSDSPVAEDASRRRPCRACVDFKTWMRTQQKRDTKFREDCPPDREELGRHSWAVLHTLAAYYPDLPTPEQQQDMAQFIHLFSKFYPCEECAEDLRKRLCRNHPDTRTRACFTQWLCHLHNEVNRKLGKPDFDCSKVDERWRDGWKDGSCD
NALP1 inh – NALP1 inflammasome inhibitors in reconstituted yeast, colorimetric, S. cerevisiae, triplicate retest. actives 0.61% (n = 280,000). inhibition, % at 10 µM. S. cerevisiae NALP1/ASC/caspase-1 growth, X-gal OD620, 72 h; in the data active = inhibition mostly above about 24%, no sharp cut-off; inactive = mostly below about 32%
ATG4B inhibitor – ATG4B protease inhibitors, primary screen, biochemical, fluorescence, uHTS; Cysteine protease ATG4B (Homo sapiens), Q9Y4P1; ATG4B cleavage of LC3-PLA2, NBD-HPC fluorescence, 1 h; inhibition, % at 8.33 µM; actives 0.51% (n = 340,000); AID 504462, 2011; in the data active = inhibition above about 40%
NALP3 yeast inh – NALP3 inflammasome inhibitors in reconstituted yeast, primary screen, luminescence, uHTS; Yeast reconstituted NLRP3/ASC/caspase-1, beta-gal luminescence, 24 h; inhibition, % at 10 µM; actives 0.39% (n = 330,000); AID 2825, 2010;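 active = inhibition of 50% or more; inactive = inhibition below 50%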
ATG4B conf – ATG4B protease inhibitors, retest, confirmation, biochemical, fluorescence, single concentration; actives 92% (n = 320); AID 504757, 2011; shares compounds with ATG4B inhibitor; ATG4B protease fluorescent substrate cleavage assay; inhibition, % at 8.33 µM; in the data active = inhibition above about 39%
PLA2 ctr – PLA2 enzyme inhibition, counter-screen for ATG4B inhibitor project, biochemical, single concentration, uHTS hits; shares compounds with ATG4B inhibitor; purified PLA2, NBD-C6-HPC fluorescence, 45 min; inhibition, % at 8.33 µM; actives 66% (n = 1,600); AID 588402, 2011; in the data active = inhibition above about 50%
Target sequence (P04054 whole entry, looked up): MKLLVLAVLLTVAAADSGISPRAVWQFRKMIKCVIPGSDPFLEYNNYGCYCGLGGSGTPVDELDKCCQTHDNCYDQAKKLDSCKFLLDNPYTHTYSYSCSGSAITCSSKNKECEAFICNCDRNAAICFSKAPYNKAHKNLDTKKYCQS
Of the large screens only hits and unclear results are named; the others gave an inactive call (follow-up assays come after a bar, where shown).

CNS(=O)(=O)c1cc(-c2nnc(Nc3ccc(CC(N)=O)cc3)c3ccccc23)ccc1C	ATG4B inhibitor 91 | PLA2 ctr 91
COc1cc(C=Nn2nnnc2N)ccc1OCC#N	none (no result: Calb FLC, ALR inh, NALP1 inh, ATG4B inhibitor, NALP3 yeast inh)
CN(C)c1ccnc(Oc2ccc(C(C)(C)C)cc2)c1C#N	ATG4B inhibitor 74.5 | PLA2 ctr 80.2
Oc1nc(Nc2cccc(Cl)c2)sc1/C=C1\C=Nc2ccccc21	ATG4B inhibitor 73 | PLA2 ctr 83
Cc1ccsc1C=NNC(=O)C1C(=O)NCC1c1ccccc1 (configuration not stated)	none (no result: Calb FLC, ALR inh, NALP1 inh, ATG4B inhibitor, NALP3 yeast inh)
CCCc1nnc(NC(=O)c2nc(S(=O)(=O)Cc3ccc(C)cc3)ncc2Cl)s1	none (no result: UCH37 DUB inh)
COc1ccc(Cc2c(O)nc(SCC(=O)N3CCCCCC3)[nH]c2=O)cc1	none
COc1ccc(O)c(C=NNC(=O)c2cc(=O)[nH]c3ccccc23)c1	none (no result: Calb FLC, ALR inh, NALP1 inh, ATG4B inhibitor, NALP3 yeast inh)
COc1cccc(C(=O)NNC(=O)c2ccccc2)c1	none
O=C(Nc1ccccc1N1CCCC1)c1cccc(-c2cc3ccccc3oc2=O)c1	ATG4B inhibitor 57 | PLA2 ctr 67
COC(=O)c1ccc(CSc2nc3c(c(=O)n2-c2ccc(C)cc2)SCC3)o1	ATG4B inhibitor 47.9 | PLA2 ctr 70.2
O=C(Nc1ccccc1N1CCN(c2ccccc2)CC1)c1ccccc1	ATG4B inhibitor 44 | ATG4B conf 62 | PLA2 ctr inactive
O=C(Nc1nnc(SCc2cccc3ccccc23)s1)C1COc2ccccc2O1 (configuration not stated)	ATG4B inhibitor 44 (no result: ALR inh) | PLA2 ctr 62
Fc1cccc(NC(=S)NCc2ccccc2Cl)c1	ATG4B inhibitor 40 (no result: ALR inh) | PLA2 ctr inactive
O=C(NCCc1ccccc1)C1CCCN(c2ncnc3c2nc2n3CCCCC2)C1 (configuration not stated)	none
Cc1ccc(S(=O)(=O)Nc2ccccc2C=Nc2cccc(C)c2C)cc1	ATG4B inhibitor 57.4 (no result: NALP3 yeast inh) | PLA2 ctr 61.2
Clc1cccc(-c2nnc(SC/C=C/c3ccccc3)n2Cc2ccco2)c1	ATG4B inhibitor 54.8 | PLA2 ctr 56.2
Cc1cccc(-n2cnc3cc(C(=O)N4CCc5ccccc54)ccc32)c1	ATG4B inhibitor 62 | PLA2 ctr 64
CC1(C)SC(=S)N(NC(=O)Nc2cccc3ccccc23)C1N(O)C(=O)Nc1ccccc1 (configuration not stated)	ATG4B inhibitor 46 | PLA2 ctr 58
Cc1ccc(C(=O)CC(=O)c2cc(Cl)ccc2O)cc1	ATG4B inhibitor 46.5 | ATG4B conf 71.9 | PLA2 ctr inactive
COC(=O)c1cccc(NC(=S)NCc2ccc(F)cc2)c1	ATG4B inhibitor 42 | PLA2 ctr 50
Cc1cc(C=NNC(=O)CC(=O)NC2CCCCC2)c(C)n1-c1ccc(Cl)cc1	none (no result: Calb FLC, ALR inh, NALP1 inh, ATG4B inhibitor, NALP3 yeast inh)
Cc1ccc(-c2ccc(/C=N/NC(=O)Cc3nnc(N)s3)o2)cc1Cl	ATG4B inhibitor 68 (no result: UCH37 DUB inh, NALP1 inh) | PLA2 ctr 77
COc1ccccc1/C=C/C=Nn1c(-c2n[nH]c3c2CCC3)n[nH]c1=S	none (no result: Calb FLC, ALR inh, NALP1 inh, ATG4B inhibitor, NALP3 yeast inh)
COc1cc(/C=C(\C#N)c2nc3ccc(C)cc3[nH]2)c([N+](=O)[O-])cc1OC	none
Fc1ccc(CNC(=S)Nc2ccc(Cl)cc2)cc1	ATG4B inhibitor 43 | PLA2 ctr 52
CCOC(=O)C1=C(C)N=c2sc(=Cc3ccc(OC(C)=O)c(OCC)c3)c(=O)n2C1/C=C/c1ccccc1 (configuration not stated)	none (no result: Calb FLC, ALR inh, NALP1 inh, ATG4B inhibitor, NALP3 yeast inh)
Cc1ccc(C=NNC(=O)CN2CCN(S(=O)(=O)c3ccc(Br)cc3)CC2)s1	none (no result: Calb FLC, ALR inh, NALP1 inh, ATG4B inhibitor, NALP3 yeast inh)
Fc1ccc(NC(=S)Nc2ccc(F)c(Cl)c2)cc1Cl	ATG4B inhibitor 72 | PLA2 ctr 76
C=CCc1c(C)nc(-c2ccccc2)nc1N/N=C(\C)c1ccccc1	none (no result: UCH37 DUB inh, ALR inh)
COc1ccc(OC)c(/C=C2\S/C(=N/NC(=O)c3ccc4ccccc4c3)NC2=O)c1	ATG4B inhibitor 78.5 (no result: NALP3 yeast inh) | PLA2 ctr 83.2
CN1CC2([N+](=O)[O-])CC=C(Oc3ccccc3)C([N+](=O)[O-])(C1)C2 (configuration not stated)	none
C/C(C=NN1C(=O)CSC1=S)=C\c1ccccc1	none (no result: Calb FLC, ALR inh, NALP1 inh, ATG4B inhibitor, NALP3 yeast inh)
O=C(CNC(=O)c1ccccc1)NN=Cc1cc(Br)ccc1O	none (no result: Calb FLC, ALR inh, NALP1 inh, ATG4B inhibitor, NALP3 yeast inh)
FC(F)(F)c1cccc(NC(=S)NNC(=S)NCc2ccccc2)c1	ATG4B inhibitor 42 | PLA2 ctr inactive
NS(=O)(=O)OCC1CCCCC1	none
C(=C\c1ccccc1)/CSc1nnc(-c2ccccc2)n1Cc1ccco1	ATG4B inhibitor 66.9 | PLA2 ctr 66.0
Cc1ccc(-c2nnc(Nc3ccc(CC(N)=O)cc3)c3ccccc23)cc1S(=O)(=O)NCC1CCCO1 (configuration not stated)	ATG4B inhibitor 90 (no result: ALR inh) | PLA2 ctr 89
O=C(O)COc1ccc(C=NNC(=O)C(O)(c2ccccc2)c2ccccc2)cc1	none (no result: Calb FLC, ALR inh, NALP1 inh, ATG4B inhibitor, NALP3 yeast inh)
CCOc1ccc(Nc2cc(C)c3ccccc3n2)cc1	none
Cc1cccc(C)c1NS(=O)(=O)c1ccc(NC(=O)c2ccc(Cl)c([N+](=O)[O-])c2)cc1	ATG4B inhibitor 49 | PLA2 ctr inactive

Screening data deposited in PubChem by several laboratories.
